Results reported in paper PMC9583317 (ACS Omega, 2022).
Numbered stars: 1 amine (or outer) side, 2 acyl side, 3 side chain; on linkers, the order of the positions; unused ones are H or OH. Square brackets hold non-standard residues; d marks the D form. Peptide text beside a SMILES is read from it. X1 = O=C(C(=Cc1ccccc1)N[*:1])[*:2]

Key:
[1] = tested on: Red blood cells (RBCs); test: In vitro hemolysis; assay type: cell-based; details: human RBC suspension, 39 to 773 μM, 37 °C, 3 h, absorbance 540 nm
How it was run: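 Human blood collected in 10% citrate-phosphate-dextrose. RBCs pelleted at 1500g, 10 min, 25 °C, and washed 3–5 times in PBS. A 10% (v/v) packed-RBC suspension was mixed 1:1 with peptide nanoparticles (39–773 μM) or the siRNA nanocomplex (70–280 nM). Incubated 3 h at 37 °C, then re-spun. Released hemoglobin read in supernatant at 540 nm. PBS and 0.2% Triton X-100 served as controls.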

[2] = target: Proteinase K (Parengyodontium album, UniProt P06873); test: Proteolytic stability with proteinase K; assay type: in vitro ADME; details: 6 h, room temperature
How it was run: (§1)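 Self-assembled peptide nanoparticles were exposed to proteinase K or trypsin for 6 h at room temperature with constant low-rpm stirring. Degradation was assessed by reverse-phase HPLC on a C-18 column. Morphological change of enzyme-treated particles was imaged by TEM.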

[3] = tested on: trypsin; test: Proteolytic stability with trypsin; assay type: in vitro ADME; details: 6 h, room temperature
How it was run: as §1

[4] = ref [31]; cited from earlier work

Sequence of Proteinase K (P06873 106-384): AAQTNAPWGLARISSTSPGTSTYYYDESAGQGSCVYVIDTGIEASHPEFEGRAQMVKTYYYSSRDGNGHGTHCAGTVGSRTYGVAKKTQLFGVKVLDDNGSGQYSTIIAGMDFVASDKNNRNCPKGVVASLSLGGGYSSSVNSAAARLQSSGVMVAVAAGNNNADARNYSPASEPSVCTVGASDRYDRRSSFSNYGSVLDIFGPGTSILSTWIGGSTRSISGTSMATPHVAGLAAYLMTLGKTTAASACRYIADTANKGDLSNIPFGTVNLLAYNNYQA

Compound | hemolysis [1] | morphological change after proteinase K (TEM) [2] | stability to trypsin compared with natural analogue RFRGD ([3]; RP-HPLC C-18, RFRGD NPs in PBS (Fig S2b)) | morphological change after trypsin (TEM) ([3]; TEM) | proteolytic stability to trypsin (RP-HPLC) ([3]; constant stirring, RP-HPLC C-18) | size of nanospheres [4]
N=C(N)NCCC[C@H](NC(=O)C(=Cc1ccccc1)NC(=O)[C@@H](N)CCCNC(=N)N)C(=O)NCC(=O)N[C@@H](CC(=O)O)C(N)=O [RΔFRGD] (H-R[X1]RGD-NH2) | less than 5% | no changes in morphological structures | significantly more stable | no changes in morphological structures | observable degradation | –
arginine-α,β-dehydrophenylalanine [RΔF] | – | – | – | – | – | 60–80 nm
